This is a sample that favours compounds with a hit; in the whole collection about 1.3% have one here.
ANO1 activ – mouse TMEM16A channel activation, primary screen; Q8BHY3; HEK293 TMEM16A/YFP-H148Q/I152L, iodide quench fluorescence; hits give low values; B-score at 10 µM; 340,000 compounds, 0.3% hits; AID 623877;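 active = fluorescence-ratio B-score plate-corrected deviation score at least 3 library SD below zero, with starting fluorescence score within 5 deviations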;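 also: channel opened by trigger with iodide after compound preincubation; score built on the fluorescence ratio of max minus min over baseline; more negative score means more quench and so TMEM16A activation or potentiation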
ANO1 block – inhibitors of mouse TMEM16A calcium-activated chloride channel; 310,000 compounds, 1.2% hits; AID 588511; HEK293 TMEM16A/YFP iodide influx fluorescence, ionomycin; Q8BHY3; normalized B-score (activity score, 25-100; higher = stronger inhibition) at 10 µM;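 active = ratio plate-corrected score three or more library SD toward inhibition, starting fluorescence score within five deviations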;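 also: score derived from kinetic fluorescence span divided by baseline fluorescence per well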
DAGLB inh – diacylglycerol lipase beta (human) inhibition. Q8NCG7. HEK293T DAGLB membrane lysate, EnzChek fluorogenic substrate. inhibition, % at 5.17 µM. 340,000 compounds, 0.059% hits. AID 504411; in the data active = inhibition above about 34%
Target sequence (Q8NCG7 whole entry, looked up): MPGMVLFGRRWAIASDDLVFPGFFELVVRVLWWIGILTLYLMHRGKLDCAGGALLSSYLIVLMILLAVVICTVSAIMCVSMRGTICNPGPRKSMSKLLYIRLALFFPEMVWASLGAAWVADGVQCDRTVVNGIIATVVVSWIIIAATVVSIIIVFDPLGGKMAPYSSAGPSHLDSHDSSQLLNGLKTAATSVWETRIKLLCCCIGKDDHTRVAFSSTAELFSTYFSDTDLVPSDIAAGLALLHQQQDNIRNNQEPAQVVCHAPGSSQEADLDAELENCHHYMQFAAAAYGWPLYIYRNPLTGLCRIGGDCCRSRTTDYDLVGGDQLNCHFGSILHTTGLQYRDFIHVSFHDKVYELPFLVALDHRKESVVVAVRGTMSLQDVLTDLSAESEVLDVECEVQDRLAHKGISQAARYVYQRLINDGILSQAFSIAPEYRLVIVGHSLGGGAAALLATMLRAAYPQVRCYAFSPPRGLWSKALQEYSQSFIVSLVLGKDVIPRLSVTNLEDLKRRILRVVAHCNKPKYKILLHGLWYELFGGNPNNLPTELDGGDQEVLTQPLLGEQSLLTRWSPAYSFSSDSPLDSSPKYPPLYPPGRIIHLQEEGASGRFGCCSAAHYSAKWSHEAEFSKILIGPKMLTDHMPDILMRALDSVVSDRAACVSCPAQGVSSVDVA
MT1-MMP act inh – inhibitors of human MT1-MMP activation. 360,000 compounds, 0.061% hits. HT1080 RFP-PRO-GFP cells, GFP/RFP ratio fluorescence, overnight; percent of plate control window, DMSO zero. P50281. GFP/RFP ratio change, % at 20 µM;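 active = GFP/RFP ratio change of at least 30% with cell ATP level not reduced by more than half and red fluorescence within 50% of control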
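Assay system: HT1080 cells carrying an RFP-PRO-GFP reporter | Dosing: Single dose of 20 µM compound, 1% DMSO final | Incubation: Cells overnight before dosing, compound overnight, 37 °C, 5% CO2 | Evaluation: GFP/RFP fluorescence ratio | Control set: DMSO and RFP-L50D-GFP cell wells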
TMEM16A reconf – re-confirmation of mouse TMEM16A chloride channel inhibitors; inhibition, % at 10 µM; shares compounds with ANO1 block; AID 652189; 2,300 compounds, 39% hits; HEK293 TMEM16A/YFP-H148Q, iodide quench fluorescence; ionomycin added to raise cell calcium;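 active = mean duplicate percent inhibition, scaled so buffer wells are 0 and the reference blocker 100, over three buffer SD above buffer mean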
TMEM16A Ca cntr – alters calcium mobilization in TMEM16A HEK293 cells, counter-screen; shares compounds with ANO1 block; TMEM16A/YFP HEK293, Fluo4 calcium mobilization; calcium response (% of ionomycin), % at 10 µM; 2,300 compounds, 2% hits; AID 652231;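 active = duplicate-averaged calcium signal over 20% of the ionomycin maximum, relative to buffer baseline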;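 also: each well's signal is peak minus trough fluorescence divided by its pre-addition baseline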
Parental YFP cnt – parental YFP-HEK293 iodide quench counter-screen activity | YFP ratio F(max-min)/F0 at 10 µM | shares compounds with ANO1 block | 2,300 tested, under 10 active | ionomycin | AID 652233;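 active = yellow fluorescent protein signal ratio exceeding the buffer control mean by over 5 SD of those controls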;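 also: ratio is mean of duplicate wells from kinetic YFP trace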
ClC-1 inh – selectivity of TMEM16A inhibitors: inhibition of rat ClC-1 chloride channel; shares compounds with ANO1 block; CHO ClC-1-YFP, iodide influx fluorescence quench; iodide control reads 0, buffer control 100; ratio percent, % at 10 µM; 2,300 tested, under 10 active; AID 652236;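 active = duplicate-mean ratio percent above the mean of iodide-only control wells, which defines zero, plus 5 of their SD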;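 also: higher percent means stronger block of ClC-1 iodide influx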
A number is an active result; n = inactive; x = not tested or not shown.

SMILES	ANO1 activ	ANO1 block	DAGLB inh	MT1-MMP act inh	TMEM16A reconf	TMEM16A Ca cntr	Parental YFP cnt	ClC-1 inh
O=C(COc1ccc(F)cc1Br)Nc1ccccc1N1CCOCC1	n	x	n	n	x	x	x	x
O=C1c2ccccc2C(=O)N1CCCCSc1nc2ccccc2o1	n	25	n	n	20%	n	n	n
COC(=O)[C@@]1(C(C)C)N=C(c2cc(OC)c(OC)c(OC)c2)[C@]2(O1)C(=O)Nc1ccccc12	x	x	x	n	x	x	x	x
Cc1cccc(C(=Cc2ccc([N+](=O)[O-])cc2)C(=O)O)c1	x	x	n	n	x	x	x	x
C1CN=C(NC23CC4CC(CC(C4)C2)C3)C1	n	n	n	n	x	x	x	x
Cc1ccc(NC(=O)CN2C(=O)COc3ccc(C)cc32)nc1	n	25	n	n	n	n	n	n
O=C(Nc1ccc2c(c1)C(=O)N(CC1CCCO1)C2=O)c1ccc(Cl)c(Cl)c1 (stereo not given)	n	100	n	n	52%	n	n	n
CC(OC(=O)c1ccc(S(C)(=O)=O)c([N+](=O)[O-])c1)C(=O)NC1C2CC3CC(C2)CC1C3 (stereo not given)	x	x	x	n	x	x	x	x
CCS(=O)(=O)c1ccc(O)c(NC(=O)c2cc(OC)c(OC)c(OC)c2)c1	n	n	n	n	n	n	n	n
CCn1nc(C(=O)OCC(=O)N(CCC#N)c2ccccc2)c2ccccc2c1=O	n	x	n	n	x	x	x	x
COc1cccc(CN2CCC(C(=O)NC(C)c3cccc4ccccc34)CC2)c1 (stereo not given)	x	x	x	n	x	x	x	x
Cc1ccc(NC(=O)CNc2ccc(Cl)c(Cl)c2)cc1S(=O)(=O)N(C)C	n	100	n	n	28%	n	n	n
CS(=O)(=O)c1cccc(C(=O)OCC(=O)c2ccc3c(c2)OCCO3)c1	n	x	n	n	x	x	x	x
Cc1nc2ccccc2cc1OCc1ccccc1	n	100	n	n	32%	n	n	n
CC(C)CSc1nnc2[nH]c(=O)cc(N)n12	n	n	n	n	x	x	x	x
O=C(Nc1nnc([C@@H]2C[C@H](O)[C@@H](CO)O2)s1)c1cccc(C(F)(F)F)c1	x	x	x	n	x	x	x	x
Cc1ccc(Cl)cc1N1CCN(C(=O)COc2ccc(S(=O)(=O)NC(C)C)cc2)CC1	n	25	n	n	n	n	n	n
O=C(Cc1ccccc1)N/N=C/c1cc(Br)cc(Br)c1O	n	n	n	n	x	x	x	x
CC1CN(S(=O)(=O)c2ccc(Cl)c(S(=O)(=O)N3CC(C)OC(C)C3)c2)CC(C)O1 (stereo not given)	n	100	n	n	n	n	n	n
O=C(Nc1nc(-c2ccccc2)cs1)c1ccc(=O)[nH]c1	n	25	n	n	26.5%	n	n	n
CC(C)Cn1c(N)c(C(=O)COC(=O)CC23CC4CC(CC(C4)C2)C3)c(=O)n(C)c1=O	n	25	n	n	34.5%	n	n	n
CN(Cc1cccs1)c1ncnc2sccc12	n	25	n	n	n	n	n	n
CCCc1nnc(SCC(=O)N(CC)CC)n1CC1CCCO1 (stereo not given)	n	n	n	n	x	x	x	x
COc1cc(/C=C/CNC[C@H]2O[C@@H](n3cnc4c(N)ncnc43)[C@H](O)[C@@H]2O)ccc1O	x	x	x	n	x	x	x	x
Cn1cccc1/C=C1/SC(=S)N(CC(=O)O)C1=O	n	n	n	n	n	n	n	n
SMILES	ANO1 activ	ANO1 block	DAGLB inh	MT1-MMP act inh	TMEM16A reconf	TMEM16A Ca cntr	Parental YFP cnt	ClC-1 inh
CC1=C(C(=O)OCc2ccccc2)C(c2ccc(-c3ccccc3)cc2)NC(=O)N1CCCC(=O)O (stereo not given)	x	n	x	x	x	x	x	x
CC(=O)NC(c1cccc(F)c1)c1nc(-c2cc(F)cc(Cl)c2)cs1 (stereo not given)	x	x	x	n	x	x	x	x
Cc1cccc(N2CCN(C(=O)CSCc3c(C)noc3C)CC2)c1C	n	100	n	n	42.5%	n	n	n
CC(Sc1nc(NCc2ccccc2)nc(N(C)C)n1)C(=O)Nc1ccccc1 (stereo not given)	n	100	n	n	n	n	n	n
CCOC(=O)c1c(C)[nH]c(C(=O)C(C)Sc2ccc(Cl)cc2)c1C (stereo not given)	n	25	n	n	32%	n	n	n
COc1ccc(N=c2oc3c(OC)cccc3cc2C(=O)NCc2ccco2)cc1OC	n	n	n	n	n	n	n	n
Cc1cc(C)c2nc(SC(C)C#N)cc(C)c2c1 (stereo not given)	n	100	n	n	n	n	n	n
COc1cc2c(C(=O)N3CCN(c4ccccc4)CC3)c(C)oc2cc1Br	n	n	n	n	n	n	n	n
CSc1ccc(-c2nc(CSCC(=O)N3CCOCC3)c(C)o2)cc1	n	25	n	n	28%	n	n	n
O=C(c1cc2c(ccc3ccccc32)oc1=O)N1CCCC1	n	100	n	n	n	n	n	n
COc1cc(/C=C/C(=O)c2ccc3c(c2)OCCO3)cc(Br)c1OCC(=O)N(C)C	n	n	n	n	n	n	n	n
CCC(O)C1CCN(C(=O)c2cc(COc3ccc4ncccc4c3)on2)CC1 (stereo not given)	n	100	x	n	n	n	n	n
CNS(=O)(=O)c1cccc(C(=O)OCC(=O)c2cc(C)n(-c3ccc4c(c3)OCO4)c2C)c1	n	25	n	n	n	n	n	n
CN1CCN(C(=O)/C(=C/c2ccccc2)c2ccccc2)CC1	n	25	n	n	n	n	n	n
O=C(CSc1nc2c(c(=O)[nH]1)CN(Cc1ccc(F)cc1)CC2)Nc1ccc(F)cc1	n	n	n	n	x	x	x	x
Clc1cccc(Cc2c(C3CCCCC3)nc3ccc(Cl)cn23)c1	x	x	x	n	x	x	x	x
CC(C)Oc1cc(NC(=O)CS(=O)CC(=O)Nc2cccc(C(F)(F)F)c2)c(Cl)cc1Cl (stereo not given)	n	100	n	n	n	n	n	n
CCCSc1nsc(NC(=O)C(c2ccccc2)c2ccccc2)n1	n	n	n	n	x	x	x	x
Cc1ccccc1NC(=O)C1CCCN1S(=O)(=O)c1ccc2c(c1)n(C)c(=O)c(=O)n2C (stereo not given)	n	25	n	n	n	n	n	n
O=C(Nc1nc(-c2ccccc2)cs1)c1ccc2c(=O)n3c(nc2c1)CCCCC3	n	100	n	n	n	n	n	n
COC(=O)CCCCCN1C(=O)NC(C2CC2)C(C(=O)OCc2ccccc2)=C1C (stereo not given)	n	25	n	n	n	n	n	n
COc1ccc(CNC(=O)COC(=O)c2cc3ccccc3o2)cc1	n	x	n	n	x	x	x	x
Cc1ccc(S(=O)(=O)Nc2ccc(Cl)cc2C(=O)c2ccccc2)cc1	n	25	n	n	n	n	n	n
CCc1nc2c(OCC(=O)c3ccc(F)cc3)cccn2c1N(C)C(=O)c1cccs1	x	x	x	n	x	x	x	x
CCN(CC)S(=O)(=O)c1ccc(C(=O)OCC(=O)c2ccc3c(c2)NC(=O)CO3)cc1	n	n	n	n	x	x	x	x
N#Cc1c(-c2ccccc2)nc(SCc2ccc(Cl)cc2)[nH]c1=O	n	100	n	n	n	n	n	n

Source: PubChem BioAssay
